Screening data as filed in PubChem.
This is a sample that favours compounds with a hit; in the whole collection about 3.7% have one here.
Cl transport mod – KCC2 cotransporter modulators, thallium flux, primary screen, cell-based, HEK293 KCC2, FluoZin-2 fluorescence, MLSMR; Solute carrier family 12 member 5 (Homo sapiens), Q9H2X9; KCC2 cells, thallium flux FluoZin-2 fluorescence; B-score of Tl+ flux slope (higher = more flux/activation; lower = inhibition) at 10 µM; 190,000 tested, 2.2% active; AID 1456, 2008;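 active = thallium flux slope and its plate-corrected score both differing from the plate sample mean at a set confidence after two filtering rounds, in either direction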;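 note: slope of fluorescence scaled to starting intensity during 10 to 20 s after thallium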
Target sequence (Q9H2X9 whole entry, looked up): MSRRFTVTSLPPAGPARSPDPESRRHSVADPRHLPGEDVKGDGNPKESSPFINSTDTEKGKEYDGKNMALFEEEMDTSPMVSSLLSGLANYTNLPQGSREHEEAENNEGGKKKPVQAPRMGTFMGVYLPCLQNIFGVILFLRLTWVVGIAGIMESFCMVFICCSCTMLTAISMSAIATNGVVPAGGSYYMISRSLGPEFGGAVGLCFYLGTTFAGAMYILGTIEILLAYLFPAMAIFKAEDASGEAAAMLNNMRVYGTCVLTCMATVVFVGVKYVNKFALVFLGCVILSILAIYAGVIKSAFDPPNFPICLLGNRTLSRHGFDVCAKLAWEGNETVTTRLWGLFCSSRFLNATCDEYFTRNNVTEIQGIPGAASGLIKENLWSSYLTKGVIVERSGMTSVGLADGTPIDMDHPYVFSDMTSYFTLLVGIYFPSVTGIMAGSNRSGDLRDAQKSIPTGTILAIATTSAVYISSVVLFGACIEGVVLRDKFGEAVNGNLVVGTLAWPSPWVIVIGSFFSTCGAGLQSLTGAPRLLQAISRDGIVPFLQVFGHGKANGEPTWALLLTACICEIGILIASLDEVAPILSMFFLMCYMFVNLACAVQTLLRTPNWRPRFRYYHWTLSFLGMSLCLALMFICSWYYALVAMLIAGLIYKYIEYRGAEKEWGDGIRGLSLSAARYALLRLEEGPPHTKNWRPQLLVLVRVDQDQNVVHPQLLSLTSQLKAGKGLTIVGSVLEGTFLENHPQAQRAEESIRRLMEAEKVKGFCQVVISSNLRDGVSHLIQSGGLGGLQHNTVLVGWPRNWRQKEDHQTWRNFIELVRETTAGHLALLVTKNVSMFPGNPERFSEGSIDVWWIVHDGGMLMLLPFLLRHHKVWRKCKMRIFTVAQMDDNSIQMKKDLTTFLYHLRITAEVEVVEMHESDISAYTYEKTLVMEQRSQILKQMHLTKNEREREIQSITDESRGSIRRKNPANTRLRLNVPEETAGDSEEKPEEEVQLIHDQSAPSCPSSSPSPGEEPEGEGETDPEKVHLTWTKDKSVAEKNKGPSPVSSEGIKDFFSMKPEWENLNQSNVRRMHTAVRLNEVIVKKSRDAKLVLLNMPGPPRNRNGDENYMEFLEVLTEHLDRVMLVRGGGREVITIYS
b-catenin transl – modulators of beta-catenin nuclear translocation, primary screen, imaging, HeLa cells, immunofluorescence, high-content. nuclear translocation activity, % at 5 µM. 190,000 tested, 0.3% active;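 active = nuclear translocation activity above 50% at 5 µM, with a well cell count of 50 or more; inconclusive = wells under 50 cells across six images, flagged as toxic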;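 note: per-cell ratio of nuclear to cytoplasmic median beta-catenin stain intensity; plate controls were DMSO negative control for no effect and GSK-3 inhibitor IX positive control for full effect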
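test system = HeLa cells, endogenous beta-catenin | dosing = single 5 µM dose plus 0.02–20 µM confirmation series | times = compound treatment 24 h, 37°C, 5% CO2 | technique = beta-catenin immunofluorescence imaging with DAPI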
MT stabilize HCS – microtubule stabilizers in HeLa cells, primary screen, imaging, high-content imaging; % tubulin-high responders, % at 10 µM; 200,000 tested, 0.83% active; HeLa tubulin immunostaining HCS, 24 h; share of cells brighter than vehicle mean+2SD;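 active = plate Z-score above 3 for both tubulin-high and condensed-nucleus cell shares, with cell loss under 80%, at 10 µM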;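 note: anti alpha tubulin signal scored within the nucleus-defined area of each cell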
ROMK mod – ROMK potassium channel modulators, primary screen, cell-based, thallium flux, MLSMR library; ATP-sensitive inward rectifier potassium channel 1 (Homo sapiens), P48048; Tet-inducible ROMK, thallium flux fluorescence; actives lie on both sides; B-score at 10 µM; 130,000 tested, 2% active; AID 1918, 2009;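 active = signal ratio slope over the read window, or its plate-corrected B-score, at least 3 SD from the plate mean, either direction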;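 note: B-score of the F/F0 ratio slope over 7 to 12 s after thallium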
Redox H2O2 prof – compounds producing H2O2 with reducing agent – biochemical, NIH compound library profiling, artefact control for MLSCN library redox annotation, primary screen; DTT-dependent redox cycling H2O2, phenol red/HRP absorbance; 100% = 100 µM peroxide control, 0% = buffer; activation, % at 10 µM; 200,000 tested, 0.03% active; AID 878, 2007;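 active = activation of at least 50% relative to the plate's high and low controls in the primary single-dose screen; inactive = activation below 50%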;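 note: compound incubated with DTT at 0.8 mM final as the reducing agent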
ROMK retest – ROMK channel modulator hit retest, confirmation, cell-based, thallium flux, duplicate, resupplied hits. shares compounds with ROMK mod. AID 1917, 2009. fluorescence ratio; hits give low values. normalized thallium flux (F/F0 slope) at 10 µM. 3,000 tested, 54% active;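 active = Flux at 10 µM at least 3 SD below or above vehicle control mean in one or both replicates; inconclusive = no clear call, values can overlap the other calls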
Active calls of the source: *; i = inactive; ? = inconclusive; · = no result given.

SMILES	Cl transport mod	b-catenin transl	MT stabilize HCS	ROMK mod	Redox H2O2 prof	ROMK retest
O=C(O)c1ccc(-c2nc(-c3ccc(Cl)c(Cl)c3)cs2)cc1	-2.35	9.4	1.7	3.07*	-0.3	0.0822
Cc1ccc(NC(=O)C2=C(O)c3ccccc3N(C)S2(=O)=O)cc1	0.0326	-3.1	0.5	·	1.6	·
Cc1nc2sc(-c3ccccc3)cc2c(=O)[nH]1	-0.0513	·	5.3	·	0.1	·
CC1=C(C)CC2(SC1)C(=O)N(c1ccccc1)N=C2N (stereo not drawn)	0.81	-1.3	1.8	·	-0.2	·
CCOC(=O)c1ccc(NC(=O)CN2C(=O)C(CC)SC(CC)C2=O)cc1 (stereo not drawn)	-0.529	0.4	1.7	·	0.2	·
Cc1ccc(C(=O)Cn2nnc(-c3ccccc3-n3cnnn3)n2)cc1	-0.593	0.5	5.7	·	-1.6	·
CCc1cc(SC#N)cc(CC)c1NC(=O)CCl	0.0375	0.9	6.4	-3.57*	0.7	0.0472*
O=[N+]([O-])c1ccc(-c2cn(-c3ccccc3)c(=S)[nH]2)cc1	3.53	-0.2	7.5	·	0.2	·
Cc1ccccc1OCc1n(CC(=O)OC2CC(C)CCC2C(C)C)c2ccccc2[n+]1C (stereo not drawn)	-0.961	12.9	87.2	·	1.2	0.0417*
Cc1c([N+](=O)[O-])cc(S(=O)(=O)Nc2ccncc2)cc1[N+](=O)[O-]	1.92	-0.5	3.0	-4.19*	-0.1	0.0787
O=C1CCCC(O)=C1C(C#Cc1ccccc1)C1=C(O)CCCC1=O	-0.617	-0.5	3.1	-3.76*	-2.1	0.0626*
Cc1cc(C(F)(F)F)nn1CC(=O)NCc1cccs1	-1.03	-1.3	2.0	0.5	-0.6	·
O=C(CCCSc1nc2sc3c(c2c(=O)[nH]1)CCC3)NCCCO	·	1.9	4.9	0.258	0.0	·
COc1ccc([C@H]2[C@H](C(=O)OC(C)(C)C)N3N=Cc4ccccc4C3C23C(=O)c2ccccc2C3=O)c(OC)c1 (stereo partly drawn)	-3.6	-0.1	1.3	·	0.7	0.0602*
Cc1cc(N2CCN(C(c3ccccc3)c3ccccc3)CC2)n2ncnc2n1	·	-0.7	6.1	1.54*	-0.6	?
COc1ccc(C(=O)/C=C/C(=O)N(Cc2ccccc2OC)C(C(=O)NC2CCCCC2)c2ccncc2)c(O)c1 (stereo not drawn)	-1.17	-0.5	1.9	-3.73*	-0.1	0.0663*
CCC1CCCCN1C(=O)COc1c(Br)cc(Br)c2cccnc12 (stereo not drawn)	1.58	-2.7	3.5	-4.06*	-0.6	0.0595*
COc1ccc(N2C(=O)CC2(/C=C/c2ccccc2OC)C(=O)NC2CCCC2)cc1 (stereo not drawn)	-0.977	2.7	6.0	-4.7*	1.1	0.0537*
Cc1cccc(N=C2NC(=O)c3cc([N+](=O)[O-])ccc32)c1	-1.03	0.9	3.9	-0.492	-1.9	·
Cc1c(NC(=O)/C(C#N)=C/c2ccccc2)c(=O)n(-c2ccccc2)n1C	-0.135	-3.2	3.2	-2.93*	-1.8	0.0508*
Cc1cccc(N2CCN(C(c3ccccc3)c3nnnn3C(C)(C)C)CC2)c1C (stereo not drawn)	-0.027	-2.4	2.2	-3.28*	-0.1	0.088
Cc1scc2c1N(C(=O)CN1CCN(C)CC1)c1ccccc1NC2=O	0.384	6.1	2.8	3.12*	-0.2	0.0751
Cc1ccc(S(=O)(=O)Nc2ccc(O)c(Sc3ncn[nH]3)c2)cc1	-0.508	0.2	2.1	-0.658	-0.7	·
COc1cccc(C(=O)N2CCN(Cc3nc(CC4CC4)no3)CC2)c1	-0.0429	0.3	·	·	·	·
Cc1cc(C)cc(NC(=O)N2CCN(C/C=C/c3ccccc3)CC2)c1	-0.00929	-2.5	3.8	-4.23*	0.7	0.067*
SMILES	Cl transport mod	b-catenin transl	MT stabilize HCS	ROMK mod	Redox H2O2 prof	ROMK retest
CCC(C)NC(=S)NNC(=O)c1ccc(C(C)(C)C)cc1 (stereo not drawn)	0.071	-1.8	0.3	·	-1.4	?
Cc1c(-n2c(-c3ccccc3)nc3ccccc3c2=O)c(=O)n(-c2ccccc2)n1C	-0.0574	-1.7	2.3	-0.0169	-0.8	·
CN(C)c1ccc(N=C/C=C2/N(C)c3ccccc3C2(C)C)cc1	0.264	-0.8	5.8	·	-0.6	0.0538*
O=C(COc1ccccc1Cc1ccccc1)NCCCN1CCOCC1	-1.27	-1.3	·	·	·	·
N#C/C(=C\c1ccc(Cl)cc1)c1n[nH]c(Cn2cncn2)n1	0.912	-3.4	2.6	-4.14*	0.4	0.0472*
Cc1c(Br)cccc1NC(=O)c1sccc1-n1cccc1	0.00792	·	1.3	0.245	0.1	·
Cc1cccc2cc(CN(CC3CCCO3)C(c3nnnn3Cc3ccco3)C(C)C)c(=O)[nH]c12 (stereo not drawn)	0.781	-0.2	1.7	-2.97*	2.7	0.0709
O=C(COC(=O)CNC(=O)c1sc2ccccc2c1Cl)Nc1cc(Cl)cc(Cl)c1	-1.96	-1.7	3.7	0.0929	-2.3	·
CCCc1ccc(Oc2c(-c3ccc(O)c(C)c3O)n[nH]c2C)cc1	0.000717	-5.7	4.5	·	-0.5	·
NC/C(=N\O)c1ccc(Cl)cc1Cl	·	0.5	2.9	-4.5*	0.3	0.0561*
COc1ccc(O)c(C(=O)c2cc(C#N)c(=O)n(-c3ccc(Cl)cc3)c2)c1	-0.724	-1.1	·	·	·	·
COc1cc2c(cc1OC)CN(C(=O)c1ccc3nc[nH]c3c1)CC2	-1.11	82.3*	17.9*	3.44*	-1.4	0.0841
CC(C)(C)n1nc(C2CC2)cc1NC(=O)Nc1ccc(Cl)cc1	0.321	-2.1	·	·	·	0.0782
Cc1ccc(C(=O)NC(C)c2ccccc2)o1 (stereo not drawn)	1.23	1.4	3.2	·	0.5	·
O=C(CCNC(=O)c1ccccc1)OCC(=O)c1ccccc1	0.234	-3.1	4.8	0.729	-1.3	·
CCOC(=O)c1ccc(NC(=O)COc2ccc(CNC3CCCCC3)cc2OC)cc1	-1.12	-1.4	2.3	-0.00714	-0.7	·
CCOc1ccccc1N=c1oc2cc(O)ccc2cc1C(=O)NCC1CCCO1 (stereo not drawn)	-0.605	3.4	1.1	-1.13	-0.2	·
O=C(/C=C/c1cn(CC(O)CN2CCOCC2)c2ccccc12)c1cccs1 (stereo not drawn)	-0.101	0.0	·	·	·	0.0389*
COc1cc(/C=N/n2cc(-c3ccccc3)[nH]c2=S)cc(OC)c1O	0.333	0.5	·	·	·	·
COc1ccc(CCNC(=O)CCCN2C(=O)c3ccccc3C2=O)cc1	0.402	4.5	3.7	-0.442	0.1	·
CCN(CC)S(=O)(=O)c1cccc2cccnc12	0.365	·	2.7	-0.0202	0.1	·
NS(=O)(=O)c1ccc(NC(=S)Nc2cc(Cl)c(Cl)cc2Cl)cc1	1.94	-0.5	3.7	0.799	0.1	·
COc1cccc(N2CCN(c3ncnc4c3cnn4-c3ccc(C)cc3C)CC2)c1	-1.31	1.8	4.9	·	0.1	0.0713
